Active and inactive are the calls of the source. The rule behind the calls is not given here.
Experiments:
Mus musculus [1] = assay: Inhibition of carrageenan-induced paw edema in Swiss albino mouse at 50 mg/kg, po after 270 mins relative to control; type: functional; details: 4.5 h
Method in brief: (§1)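 Mice, n = 6 per group. Test agent given orally as a suspension in 0.5% sodium CMC in distilled water; controls received vehicle only. Afterwards, 0.5 mg/25 ll carrageenan in saline (154 mM NaCl) injected subplantar into the right hind paw, saline into the left. Right-minus-left footpad thickness measured by dial gauge caliper every 90 min for 6 h. Inhibition is relative to vehicle-control group means.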

Mus musculus [2] = assay: Inhibition of carrageenan-induced paw edema in Swiss albino mouse at 50 mg/kg, po after 360 mins relative to control; type: functional; details: 6 h; method in brief: as §1
Mus musculus [3] = assay: Antiinflammatory activity against carrageenan-induced paw edema in Swiss albino mouse assessed as swelling thickness at 25 mg/kg, po after 180 mins; type: functional
Method in brief: (§2)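 Oral dosing in 0.5% CMC; vehicle to controls. Then carrageenan (0.5 mg/25 ll, freshly suspended in 154 mM saline) injected into the right hind paw subplantar tissue; saline into the left paw. Right-left footpad thickness difference measured by dial gauge calliper every 90 min over 6 h. Inhibition % is relative to vehicle control. n = 6; mean ± SEM.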

Mus musculus [4] = assay: Analgesic activity against p-benzoquinone-induced abdominal constriction in Swiss albino mouse assessed as number of writhings at 50 mg/kg, po; type: functional, Abdomen
Method in brief: (§3)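 Test samples given orally in 0.5% CMC; vehicle to controls. 60 min later, 2.5% (v/v) p-benzoquinone in distilled water, 0.1 ml/10 g, given i.p. Mice housed singly; writhes counted for 15 min starting 5 min after injection. Activity is % change from vehicle controls. n = 6; mean ± SEM.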

Mus musculus [5] = assay: Inhibition of carrageenan-induced paw edema in Swiss albino mouse at 200 mg/kg, po after 180 mins relative to control; type: functional; details: 3 h; method in brief: as §2
Mus musculus [6] = assay: Antiinflammatory activity against carrageenan-induced paw edema in Swiss albino mouse assessed as swelling thickness at 25 mg/kg, po after 90 mins; type: functional; method in brief: as §2
Mus musculus [7] = assay: Acute toxicity in Swiss albino mouse assessed as lethal effect at 200 mg/kg/day, po after 72 hrs; type: organism-based; set-up: route oral; details: in vivo
Method in brief: (§4)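 Oral single dose suspended in 0.5% carboxymethylcellulose, given after a 24 h fast; food and water returned 1 h after dosing. Vehicle-only controls. Mice observed at 1 h, then once daily for 72 h, for toxic signs and mortality.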

Mus musculus [8] = assay: Inhibition of carrageenan-induced paw edema in Swiss albino mouse at 25 mg/kg, po after 270 mins relative to control; type: functional; details: 4.5 h; method in brief: as §2
Mus musculus [9] = assay: Acute toxicity in Swiss albino mouse assessed as lethal effect at 100 mg/kg/day, po after 72 hrs; type: organism-based; set-up: route oral; details: in vivo; method in brief: as §4
Mus musculus [10] = assay: Inhibition of carrageenan-induced paw edema in Swiss albino mouse at 200 mg/kg, po after 360 mins relative to control; type: functional; details: 6 h; method in brief: as §2
Mus musculus [11] = assay: Inhibition of carrageenan-induced paw edema in Swiss albino mouse at 25 mg/kg, po after 360 mins relative to control; type: functional; details: 6 h; method in brief: as §2
Mus musculus [12] = assay: Inhibition of carrageenan-induced paw edema in Swiss albino mouse at 50 mg/kg, po after 90 mins relative to control; type: functional; details: 1.5 h; method in brief: as §1
Mus musculus [13] = assay: Inhibition of carrageenan-induced paw edema in Swiss albino mouse at 200 mg/kg, po after 270 mins relative to control; type: functional; details: 4.5 h; method in brief: as §2
Mus musculus [14] = assay: Analgesic activity against p-benzoquinone-induced abdominal constriction in Swiss albino mouse assessed as number of writhings at 25 mg/kg, po; type: functional, Abdomen; method in brief: as §3
Mus musculus [15] = assay: Antiinflammatory activity against carrageenan-induced paw edema in Swiss albino mouse assessed as swelling thickness at 50 mg/kg, po after 270 mins; type: functional; method in brief: as §2
Mus musculus [16] = assay: Analgesic activity against p-benzoquinone-induced abdominal constriction in Swiss albino mouse assessed as number of writhings at 200 mg/kg, po; type: functional, Abdomen; method in brief: as §3
Mus musculus [17] = assay: Inhibition of p-benzoquinone-induced writhing in Swiss albino mouse at 100 mg/kg, po relative to control; type: functional
Method in brief: (§5)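 Mice, n = 6 per group, dosed orally with a suspension in 0.5% sodium CMC. 60 min later, 0.1 ml/10 g of 2.5% […] p-benzoquinone in distilled water given ip. Abdominal writhes counted per animal for 15 min, starting 5 min after injection. Expressed as % change in mean writhing count versus vehicle controls.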

Mus musculus [18] = assay: Antiinflammatory activity against carrageenan-induced paw edema in Swiss albino mouse assessed as swelling thickness at 100 mg/kg, po after 90 mins; type: functional; method in brief: as §2
Mus musculus [19] = assay: Acute toxicity in Swiss albino mouse assessed as lethal effect at 50 mg/kg/day, po after 72 hrs; type: organism-based; set-up: route oral; details: in vivo; method in brief: as §4
Mus musculus [20] = assay: Inhibition of p-benzoquinone-induced writhing in Swiss albino mouse at 200 mg/kg, po relative to control; type: functional; method in brief: as §5
Mus musculus [21] = assay: Inhibition of carrageenan-induced paw edema in Swiss albino mouse at 100 mg/kg, po after 180 mins relative to control; type: functional; details: 3 h; method in brief: as §2
Mus musculus [22] = assay: Antiinflammatory activity against carrageenan-induced paw edema in Swiss albino mouse assessed as swelling thickness at 50 mg/kg, po after 90 mins; type: functional; method in brief: as §2
Mus musculus [23] = assay: Antiinflammatory activity against carrageenan-induced paw edema in Swiss albino mouse assessed as swelling thickness at 200 mg/kg, po after 90 mins; type: functional; method in brief: as §2
Mus musculus [24] = assay: Gastric-ulcerogenic effect in Swiss albino mouse assessed as lesions at 25 mg/kg, po; type: functional, organism-based; set-up: dose 25 mg/kg
Method in brief: (§6)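 Mice killed under deep ether anesthesia 3 h after the writhing test; the oral dose in 0.5% CMC was the one used in that test. Stomachs removed, opened along the great curvature and examined under a dissecting microscope for lesions or bleeding. Reported as ratio of ulceration; n = 6.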

Mus musculus [25] = assay: Antiinflammatory activity against carrageenan-induced paw edema in Swiss albino mouse assessed as swelling thickness at 200 mg/kg, po after 270 mins; type: functional; method in brief: as §2
Mus musculus [26] = assay: Gastric-ulcerogenic effect in Swiss albino mouse assessed as lesions at 100 mg/kg, po; type: functional, organism-based; set-up: dose 100 mg/kg; method in brief: as §6
Mus musculus [27] = assay: Antiinflammatory activity against carrageenan-induced paw edema in Swiss albino mouse assessed as swelling thickness at 50 mg/kg, po after 180 mins; type: functional; method in brief: as §2
Mus musculus [28] = assay: Inhibition of carrageenan-induced paw edema in Swiss albino mouse at 100 mg/kg, po after 270 mins relative to control; type: functional; details: 4.5 h; method in brief: as §2
Mus musculus [29] = assay: Inhibition of carrageenan-induced paw edema in Swiss albino mouse at 25 mg/kg, po after 180 mins relative to control; type: functional; details: 3 h; method in brief: as §2
Mus musculus [30] = assay: Inhibition of carrageenan-induced paw edema in Swiss albino mouse at 200 mg/kg, po after 90 mins relative to control; type: functional; details: 1.5 h; method in brief: as §2
Mus musculus [31] = assay: Antiinflammatory activity against carrageenan-induced paw edema in Swiss albino mouse assessed as swelling thickness at 200 mg/kg, po after 180 mins; type: functional; method in brief: as §2
Mus musculus [32] = assay: Gastric-ulcerogenic effect in Swiss albino mouse assessed as lesions at 50 mg/kg, po; type: functional, organism-based; set-up: dose 50 mg/kg; method in brief: as §6
Mus musculus [33] = assay: Inhibition of p-benzoquinone-induced writhing in Swiss albino mouse at 50 mg/kg, po relative to control; type: functional; method in brief: as §5
Mus musculus [34] = assay: Antiinflammatory activity against carrageenan-induced paw edema in Swiss albino mouse assessed as swelling thickness at 100 mg/kg, po after 180 mins; type: functional; method in brief: as §2
Mus musculus [35] = assay: Antiinflammatory activity against carrageenan-induced paw edema in Swiss albino mouse assessed as swelling thickness at 25 mg/kg, po after 360 mins; type: functional; method in brief: as §2
Mus musculus [36] = assay: Inhibition of carrageenan-induced paw edema in Swiss albino mouse at 25 mg/kg, po after 90 mins relative to control; type: functional; details: 1.5 h; method in brief: as §2
Mus musculus [37] = assay: Analgesic activity against p-benzoquinone-induced abdominal constriction in Swiss albino mouse assessed as number of writhings at 100 mg/kg, po; type: functional, Abdomen; method in brief: as §3
Mus musculus [38] = assay: Inhibition of p-benzoquinone-induced writhing in Swiss albino mouse at 25 mg/kg, po relative to control; type: functional; method in brief: as §5
Mus musculus [39] = assay: Acute toxicity in Swiss albino mouse assessed as lethal effect at 25 mg/kg/day, po after 72 hrs; type: organism-based; set-up: route oral; details: in vivo; method in brief: as §4
Mus musculus [40] = assay: Antiinflammatory activity against carrageenan-induced paw edema in Swiss albino mouse assessed as swelling thickness at 50 mg/kg, po after 360 mins; type: functional; method in brief: as §2
Mus musculus [41] = assay: Inhibition of carrageenan-induced paw edema in Swiss albino mouse at 100 mg/kg, po after 90 mins relative to control; type: functional; details: 1.5 h; method in brief: as §2
Mus musculus [42] = assay: Antiinflammatory activity against carrageenan-induced paw edema in Swiss albino mouse assessed as swelling thickness at 25 mg/kg, po after 270 mins; type: functional; method in brief: as §2
Mus musculus [43] = assay: Antiinflammatory activity against carrageenan-induced paw edema in Swiss albino mouse assessed as swelling thickness at 100 mg/kg, po after 270 mins; type: functional; method in brief: as §2
Mus musculus [44] = assay: Inhibition of carrageenan-induced paw edema in Swiss albino mouse at 100 mg/kg, po after 360 mins relative to control; type: functional; details: 6 h; method in brief: as §2
Mus musculus [45] = assay: Inhibition of carrageenan-induced paw edema in Swiss albino mouse at 50 mg/kg, po after 180 mins relative to control; type: functional; details: 3 h; method in brief: as §2
Mus musculus [46] = assay: Antiinflammatory activity against carrageenan-induced paw edema in Swiss albino mouse assessed as swelling thickness at 200 mg/kg, po after 360 mins; type: functional; method in brief: as §2
Mus musculus [47] = assay: Antiinflammatory activity against carrageenan-induced paw edema in Swiss albino mouse assessed as swelling thickness at 100 mg/kg, po after 360 mins; type: functional; method in brief: as §2

SMILES: CCS(=O)(=O)c1nc(-c2ccccc2)n[nH]1
- inhibition in vivo at 50 mg/kg (Mus musculus [1]): 31.2%
- inhibition in vivo at 50 mg/kg (Mus musculus [2]): 38.6%
- Activity (Mus musculus [3]): 54.9 10^-2mm
- Activity (Mus musculus [4]): 26.7
- inhibition in vivo at 200 mg/kg (Mus musculus [5]): 11.9%
- Activity (Mus musculus [6]): 48.6 10^-2mm
- Activity (Mus musculus [7]): Non-toxic
- inhibition in vivo at 25 mg/kg (Mus musculus [8]): 10.3%
- Activity (Mus musculus [9]): Non-toxic
- inhibition in vivo at 200 mg/kg (Mus musculus [10]): 9.4%
- inhibition in vivo at 25 mg/kg (Mus musculus [11]): 13.3%
- inhibition in vivo at 50 mg/kg (Mus musculus [12]): 26.3%
- inhibition in vivo at 200 mg/kg (Mus musculus [13]): 11.1%
- Activity (Mus musculus [14]): 38.2
- Activity (Mus musculus [15]): 44.6 10^-2mm
- Activity (Mus musculus [16]): 48.5
- inhibition in vivo at 100 mg/kg (Mus musculus [17]): 41.9%
- Activity (Mus musculus [18]): 33.2 10^-2mm
- Activity (Mus musculus [19]): Non-toxic
- inhibition in vivo at 200 mg/kg (Mus musculus [20]): 5.6%
- inhibition in vivo at 100 mg/kg (Mus musculus [21]): 31.7%
- Activity (Mus musculus [22]): 39.2 10^-2mm
- Activity (Mus musculus [23]): 47.9 10^-2mm
- Activity (Mus musculus [24]): Active
- Activity (Mus musculus [25]): 57.6 10^-2mm
- Activity (Mus musculus [26]): Active
- Activity (Mus musculus [27]): 41.3 10^-2mm
- inhibition in vivo at 100 mg/kg (Mus musculus [28]): 33.3%
- inhibition in vivo at 25 mg/kg (Mus musculus [29]): 7.7%
- inhibition in vivo at 200 mg/kg (Mus musculus [30]): 9.9%
- Activity (Mus musculus [31]): 52.3 10^-2mm
- Activity (Mus musculus [32]): Active
- inhibition in vivo at 50 mg/kg (Mus musculus [33]): 48.1%
- Activity (Mus musculus [34]): 35.2 10^-2mm
- Activity (Mus musculus [35]): 62.4 10^-2mm
- inhibition in vivo at 25 mg/kg (Mus musculus [36]): 8.6%
- Activity (Mus musculus [37]): 27.5
- inhibition in vivo at 25 mg/kg (Mus musculus [38]): 25.7%
- Activity (Mus musculus [39]): Non-toxic
- Activity (Mus musculus [40]): 44.2 10^-2mm
- inhibition in vivo at 100 mg/kg (Mus musculus [41]): 25.9%
- Activity (Mus musculus [42]): 58.1 10^-2mm
- Activity (Mus musculus [43]): 39.2 10^-2mm
- inhibition in vivo at 100 mg/kg (Mus musculus [44]): 36.8%
- inhibition in vivo at 50 mg/kg (Mus musculus [45]): 30.5%
- Activity (Mus musculus [46]): 65.2 10^-2mm
- Activity (Mus musculus [47]): 43.5 10^-2mm
